Source: PubChem BioAssay (several laboratories)
Beta cell apopt = beta cell apoptosis inhibition; INS-1E cytokine-induced death, ATP luminescence, 48 h; percent of positive-control rescue, neutral wells zero; protection from apoptosis, % (concentration not given with the values); 300,000 tested, 0.8% active; AID 435005;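 active = Every replicate reaches about 75%, or at least half do and their mean reaches it too, limit read from the data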;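 also: 0% = cytokine-treated negative control wells and 100% = positive control rescue; higher means more ATP so stronger rescue from cytokine killing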
CHOP inhibitor = blocks CHOP induction under ER stress. CHO-K1 CHOP-promoter luciferase, tunicamycin-induced, 15-18 h. inhibition, % at 10 µM. 220,000 tested, 3.8% active;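 active = compounds that reduced the stress-induced luciferase reporter signal by more than about 70% of percent inhibition, limit read from the data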;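 also: 0% = tunicamycin plus vehicle and 100% = wells without tunicamycin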
PREPL inh = inhibitors of human prolyl oligopeptidase-like enzyme PREPL; recombinant PREPL, fluorescence polarization activity-based probe; inhibition, % at 5.96 µM; 320,000 tested, 0.68% active; in the data active = inhibition above about 43%;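 also: 0% = enzyme with DMSO and 100% = wells lacking enzyme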
NR3A LBD binder = NR3A (human) ligand-binding domain modulation; NR3A LBD differential scanning fluorimetry, Tm shift; 0% = protein alone, 100% = glycine-bound protein; Tm shift relative to glycine control, % at 25 µM; 340,000 tested, 2.5% active;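 active = melting temperature shift of at least 10% of the positive control shift, at one fixed dose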
CSC inhib = cancer stem cell inhibition | cancer stem cell-like cells viability, luminescence | inhibition, % at 7.5 µM | 300,000 tested, 1.1% active; in the data active = inhibition above about 75%; tested in HMLE shEcad cells
T cruzi repl = T. cruzi replication inhibition | T. cruzi beta-gal in NIH3T3, luminescence, 90 h | inhibition, % (test concentration not listed) | 300,000 tested, 1.4% active | AID 1885;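 active = mean inhibition across valid replicates above about 55%, limit read from the data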;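 also: signal also drops with host cell toxicity which is not excluded here; 0% = plate median of DMSO wells and 100% = zero luminescence signal; higher percent means less beta-gal luminescence so fewer parasites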
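System – NIH/3T3 host cells with β-galactosidase reporter T. cruzi · Doses – single 50 nL compound addition per well in DMSO · Reagent – 5000 T. cruzi trypomastigotes/well · Medium – Low-serum DMEM with 2% FBS · Timing – ≥90 h infection period, 3 h prior cell attachment · Evaluation – parasite load inhibition, % · Technique – GalScreen luminescence, 60 min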
Starred values were filed as active, the others as inactive; x = not tested or not shown. An excerpt weighted towards active compounds, which were near 6.7% of everything screened.

SMILES	Beta cell apopt	CHOP inhibitor	PREPL inh	NR3A LBD binder	CSC inhib	T cruzi repl
Fc1ccc(-c2nc3nc4ccccc4nc3n2Cc2ccco2)cc1	0.1	-18.6	-1.4	21.5*	21.1	-5.8
O=C(CSc1oc(-c2cccs2)nc1S(=O)(=O)c1ccccc1)NC1CCCCC1	-12.4	19.0	-50.2	-2.5	x	60.2*
C[C@H]1[C@H](C)CC[C@]2(C)CC[C@]3(C)C(=CC[C@@H]4[C@@]5(C)CC[C@@H](O)[C@](C)(C(=O)O)[C@@H]5CC[C@]43C)[C@H]12	-4.4	1.5	-10.3	x	76.5*	0.6
COc1ccc(C)cc1NS(=O)(=O)c1ccc2c(c1)n(C)c(=O)n2C	0.5	7.6	-0.3	-2.1	-10.5	6.2
O=S(=O)(c1ccc2ccccc2c1)N1CCN(C(=S)Nc2ccc(F)c(Cl)c2)CC1	-3.5	17.9	-15.9	19.2*	30.9	-5.4
CCOC(=O)c1nc(Nc2cc(C)cc(C)c2)c2ccccc2n1	25.8	-14.6	5.5	-5.2	-4.0	56.1*
COc1ccc(NC(=O)C(C)N=C2NS(=O)(=O)c3ccccc32)cc1S(N)(=O)=O (centres undefined)	-0.9	x	5.0	1.5	x	x
O=C(Cn1cnc([N+](=O)[O-])n1)NCc1ccccc1	4.1	14.3	12.6	0.3	2.7	79.4*
C=CCn1c(N/N=C/c2ccc(O)cc2)nc2ccccc2c1=O	17.6	3.7	8.4	11.7*	9.3	-7.5
c1cc2c3c(cccc3c1)NC1(CCC3(CC1)Nc1cccc4cccc(c14)N3)N2	27.3	20.4	34.6	17.9*	10.6	59.1*
COc1cc(/C=C(\C#N)C(=O)NCc2ccccc2)ccc1OCc1ccc(C(=O)O)cc1	4.7	-14.6	13.8	-0.1	-1.4	0.5
CCn1nnnc1SCC(=O)N1CCCCC1	-7.2	x	2.1	0.6	-9.0	5.3
Oc1cc(Cc2ccccc2)cnc1CN1CCCCC1	2.2	22.8	9.1	0.0	-11.8	2.3
O=c1c(C=Nc2ccc(Cl)cc2)c[nH]n1-c1cccc(Cl)n1	-6.6	83.4*	11.4	1.4	17.6	-4.6
COc1cc(OC)c(C(=O)OC(C)C(=O)Nc2cccc(C(F)(F)F)c2)cc1OC (centres undefined)	0.8	39.5	14.8	-5.8	12.5	3.4
Cc1ccc(SCC(=O)NC(=O)NC(C)C)c(C)c1	-15.7	20.9	-0.6	0.2	-13.4	-2.3
Cc1ccc2ncccc2c1NS(=O)(=O)c1ccccc1	1.0	82.2*	-2.9	4.3	2.4	-2.5
O=C(/C=C/c1ccc([N+](=O)[O-])s1)N1CCN(c2ccccc2)CC1	-14.2	x	7.5	1.1	16.0	58.5*
CC(C)=CCc1c2c(c(O)c3c(=O)c4c(oc13)-c1cc(O)c(O)cc1OC4C=C(C)C)C=CC(C)(C)O2 (centres undefined)	71.4	x	4.0	22.5*	-10.2	-8.8
O=[N+]([O-])c1ccc(C(O)C[n+]2ccccc2)cc1 (centres undefined)	2.5	x	5.6	-0.6	-28.7	-9.4
COc1cccc(OC)c1OCCCN1CCC(Cc2ccccc2)CC1	2.5	x	-15.0	0.0	30.9	21.1
O=C(/C=C\c1ccccc1[N+](=O)[O-])Nc1ccccc1	5.6	-22.2	9.5	14.1*	-9.3	10.4
N#Cc1c(NC(=O)CSc2ncccn2)oc(-c2ccccc2)c1-c1ccccc1	0.5	x	-2.2	-6.6	-15.0	10.8
CCCCCc1c(C)nc(Nc2ccc(F)cc2)[nH]c1=O	0.1	82.4*	-2.0	-0.4	41.4	-11.6
CC(C)(C)c1cc(NC(=O)Nc2ccc(Br)cc2Cl)no1	-4.1	8.7	11.3	-3.2	-0.1	51.4
